We go through 14 compounds from ChEMBL document CHEMBL1926547, “Structure based drug design, synthesis and evaluation of 4-(benzyloxy)-1-phenylbut-2-yn-1-ol derivatives as 5-lipoxygenase inhibitors” (Eur J Med Chem, 2012).

Active and inactive are the calls of the source. The rule behind the calls is not given here.

One may read the IC50 as the concentration at which inhibition is half-maximal. As usually defined, the GI50 is the concentration at which growth is held to half of that of the control. Low values mean more potent growth inhibition, high ones less potent growth inhibition.

Data set [1] addresses T1, Polyunsaturated fatty acid 5-lipoxygenase (Homo sapiens, UniProt P09917).
T1 sequence (P09917 whole entry): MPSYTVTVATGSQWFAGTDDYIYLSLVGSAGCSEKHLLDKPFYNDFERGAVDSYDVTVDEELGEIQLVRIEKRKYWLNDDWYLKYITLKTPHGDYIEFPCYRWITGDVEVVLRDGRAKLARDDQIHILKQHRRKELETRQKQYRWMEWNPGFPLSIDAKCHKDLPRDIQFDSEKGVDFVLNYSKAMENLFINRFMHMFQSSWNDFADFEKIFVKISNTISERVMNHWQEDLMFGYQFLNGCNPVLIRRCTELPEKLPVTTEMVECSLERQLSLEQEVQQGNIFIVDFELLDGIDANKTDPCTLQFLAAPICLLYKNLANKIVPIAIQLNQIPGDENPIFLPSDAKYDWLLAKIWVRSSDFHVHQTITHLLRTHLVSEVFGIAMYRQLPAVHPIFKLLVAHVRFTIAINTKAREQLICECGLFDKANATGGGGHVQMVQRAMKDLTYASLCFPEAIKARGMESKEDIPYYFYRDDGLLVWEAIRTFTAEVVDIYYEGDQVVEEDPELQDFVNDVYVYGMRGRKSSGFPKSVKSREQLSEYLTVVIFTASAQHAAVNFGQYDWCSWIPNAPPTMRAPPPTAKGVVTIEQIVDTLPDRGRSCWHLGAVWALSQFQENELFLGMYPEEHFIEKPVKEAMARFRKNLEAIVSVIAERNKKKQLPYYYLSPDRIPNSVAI
Description: Inhibition of 5-LOX assessed as decrease in oxygen concentration using arachidonic acid as substrate by polarigraphic method with Clark's oxygen electrode. The gist of the method: (§1)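 Purified 5-LOX, activity measured polarographically by Clark oxygen electrode as rate of O2 decrease. Enzyme in 100 mM phosphate pH 6.3, 3 mL final, with compound (DMSO stocks, various concentrations); reaction started with arachidonic acid 133 μM, 25 °C; maximal slope used. IC50 from concentration–inhibition curve; each assay repeated thrice.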

The subject of a further data set is COLO 205. Description: Growth inhibition of human COLO205 cells after 48 hrs by MTT assay. In kind it is functional. To be noted: COLO 205, 48 h. In outline:
(§2)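 Cells kept in RPMI-1640 + 10% heat-inactivated FBS, penicillin/streptomycin, 2 mM glutamine, 37 °C 5% CO2; seeded 5×10^3/well the day before, washed with PBS, fresh medium. Compounds 0.1–100 μM, 48 h; MTT 4 h at 37 °C, formazan dissolved in DMSO, OD 570 nm. GI50 from dose-survival curves; three experiments in triplicate.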
(In general: Formazan colour is commonly taken as a measure of viable cells.)

Another data set relates to HepG2. Description: Growth inhibition of human HepG2 cells after 48 hrs by MTT assay. In kind it is functional. To be noted: HepG2, 48 h. In outline: as §2
The next data set relates to MDA-MB-231. Put plainly: Growth inhibition of human MDA-MB-231 cells after 48 hrs by MTT assay. In kind it is functional. The following applies: MDA-MB-231, 48 h. The gist of the method:
as §2

Data set [2] relates to Mus musculus. Put plainly: Antiinflammatory activity against LPS-induced inflammation in BALB/c mouse acute lung injury model assessed as reduction in total cell count bronchoalveolar lavage fluid at 50 mg/kg, ip administered 1 hr prior to LPS challenge measured after 12 hrs by Wright-Giemsa staining based hemocytometry. In kind it is functional, organism-based. Also noted: dose 50 mg/kg. The gist of the method: (§3)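 Male BALB/c mice (20–25 g, 6/group), intratracheal LPS 1 mg/kg in PBS under ketamine/xylazine, compound 50 mg/kg ip 1 h prior. At 12 h, lavage three times with 0.5 mL PBS via tracheal cannula; pellet resuspended; total cells by hemocytometer; differentials from ≥200 cells on Wright–Giemsa smear. Mean ± SEM, unpaired t-test.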

Data set [3] deals with Mus musculus. Put plainly: Antiinflammatory activity against LPS-induced inflammation in BALB/c mouse acute lung injury model assessed as reduction in neutrophil count in bronchoalveolar lavage fluid at 50 mg/kg, ip administered 1 hr prior to LPS challenge measured after 12 hrs by Wright-Giemsa staining based hemocytometry. In kind it is functional, organism-based. Further details: dose 50 mg/kg. The gist of the method:
as §3

Data set [4] has as its system Mus musculus. Put plainly: Antiinflammatory activity against LPS-induced inflammation in BALB/c mouse acute lung injury model assessed as reduction in macrophage count in bronchoalveolar lavage fluid at 50 mg/kg, ip administered 1 hr prior to LPS challenge measured after 12 hrs by Wright-Giemsa staining based hemocytometry. In kind it is functional, organism-based. Also noted: dose 50 mg/kg. In outline:
as §3

Data set [5] deals with Mus musculus. Description: Antiinflammatory activity against LPS-induced inflammation in BALB/c mouse acute lung injury model assessed as reduction in protein level in bronchoalveolar lavage fluid at 50 mg/kg, ip administered 1 hr prior to LPS challenge measured after 12 hrs by Bradford assay. In kind it is functional, organism-based. Further details: dose 50 mg/kg. The gist of the method:
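Mouse LPS lung-injury model as described (BALB/c males, intratracheal LPS 1 mg/kg, compound 50 mg/kg ip 1 h beforehand). BAL fluid collected 12 h post-challenge, centrifuged 3000 rpm 10 min at 4 °C; supernatant stored −70 °C; protein by Bradford, expressed as mg/mL BALF. Six mice per group.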

Data set [6] relates to Mus musculus. Put plainly: Antiinflammatory activity against LPS-induced inflammation in BALB/c mouse acute lung injury model assessed as reduction in inflammatory cells infiltration at 50 mg/kg, ip administered 1 hr prior to LPS challenge measured after 12 hrs by hematoxylin and eosin staining based light microscopy. Also noted: dose 50 mg/kg. In kind it is functional, organism-based. In outline: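 Male BALB/c mice (20–25 g, 6/group, fasted 8 h) anesthetized with ketamine/xylazine; LPS 25 μg (1 mg/kg) intratracheal in 50 μL PBS; test agent 50 mg/kg ip 1 h before; PBS vehicle controls. At 12 h right lungs inflated, fixed in 10% buffered formaldehyde, paraffin-embedded, H&E stained; infiltration and wall thickening judged by light microscopy.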

Data set [7] relates to Mus musculus. Put plainly: Antiinflammatory activity against LPS-induced inflammation in BALB/c mouse acute lung injury model assessed as reduction in wet/dry ratio of lung at 50 mg/kg, ip administered 1 hr prior to LPS challenge measured after 12 hrs. In kind it is functional, organism-based. Also noted: dose 50 mg/kg. In outline: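 In BALB/c males given intratracheal LPS (1 mg/kg) after ip dosing at 50 mg/kg 1 h earlier, left lungs excised at 12 h, rinsed thrice in PBS, blotted, weighed, oven-dried at 72 °C for 36–48 h and reweighed; wet/dry ratio indicates edema. Six mice per group.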

For data set [8], the system named is Mus musculus. Put plainly: Antiinflammatory activity against LPS-induced inflammation in BALB/c mouse acute lung injury model assessed as reduction in alveolar wall thickening at 50 mg/kg, ip administered 1 hr prior to LPS challenge measured after 12 hrs by hematoxylin and eosin staining based light microscopy.
In data set [9] the target is T2, Polyunsaturated fatty acid 5-lipoxygenase (Homo sapiens) (UniProt P09917).
T2 sequence (whole entry): T1 sequence (P09917 whole entry)
Put plainly: Irreversible inhibition of 5-LOX assessed as decrease in oxygen concentration using arachidonic acid as substrate at 10-fold increased enzyme concentration pre-incubated for 5 mins before substrate addition by polarigraphic method with Clark's oxygen electrode. In outline:
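Oxygen-electrode 5-LOX assay run with 10-fold excess enzyme: enzyme and compound incubated 5 min, then reaction initiated with arachidonic acid 133 μM; AA-861 control.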

Data set [10] concerns the target T2, Polyunsaturated fatty acid 5-lipoxygenase (Homo sapiens). Description: Irreversible inhibition of 5-LOX assessed as decrease in oxygen concentration using arachidonic acid as substrate measured after dilution by polarigraphic method with Clark's oxygen electrode.
For data set [11] the target is unchanged. Description: Inhibition of 5-LOX assessed as decrease in oxygen concentration using arachidonic acid as substrate by polarigraphic method with Clark's oxygen electrode in presence of 0.1 mg/mL BSA. The gist of the method: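 Oxygen-electrode 5-LOX assay (phosphate pH 6.3, 25 °C) with enzyme pre-incubated with BSA 0.1 mg/mL plus compound before starting with arachidonic acid 133 μM; reduced inhibition taken as sign of non-specific binding. AA-861 control.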

For another data set, the system named is HaCaT. Description: Cytotoxicity against human HaCaT cells at up to 100 uM after 48 hrs by MTT assay. In kind it is cell-based. In outline:
as §2

Data set [12] deals with T1, Polyunsaturated fatty acid 5-lipoxygenase. Description: Inhibition of 5-LOX. In outline:
as §1

Regarding `COc1ccc(C(O)C#CCOCc2ccc(SC)cc2)cc1OC` (stereo not given), the IC50 in data set [1] turned out to be 80 µM.
The same measure, in the same setting: then `CC1=C(C)C(=O)C(CCCCC#CCCCC#CCO)=C(C)C1=O` [DOCEBENONE], with 1.7 µM.
`COc1cc(C(O)C#CCOCc2ccc(SC)cc2)cc(OC)c1OC` (stereo not given): in [1], the IC50 amounted to 80 µM. The GI50 in the data set with COLO 205, in the data set with HepG2 and in the data set on MDA-MB-231 was 100 µM each time.
On to `OC(C#CCOCc1ccccc1)c1ccccc1` (stereo not given), for which, in data set [1], the IC50 was over 100 µM.
For `Cc1ccc(-c2cc(C(F)(F)F)nn2-c2ccc(S(N)(=O)=O)cc2)cc1`, the inhibition entry with Mus musculus [2], in the data set on Mus musculus [3], in the data set with Mus musculus [4], in the data set on Mus musculus [5], in the data set on Mus musculus [6] and with Mus musculus [8] was “Active” in each case. Moreover, in the data set on Mus musculus [7], the result was Active.
Turning to `CCCCCC(O)C#CCOCc1ccc(SC)cc1` (stereo not given), the IC50 in data set [1] was over 100 µM.
The same measure, in the same setting: under `COc1cccc(C(O)C#CCOCc2ccc(SC)cc2)c1OC` (stereo not given) stands 69 µM.
`COc1ccc(C(O)C#CCOCc2ccc(SC)cc2)cc1` (stereo not given): the IC50 in [1] is over 100 µM.
As for `CSc1ccc(COCC#CC(O)c2ccc(F)cc2)cc1` (stereo not given), the IC50 in data set [1] turned out to be 12 µM. The inhibition entry in [9] and in [10] was “Active” throughout. For the same compound, the fold change (FC) in data set [11] was 1. The 50% growth inhibitory concentration (GI50) in the data set on COLO 205 is 22 µM; in the data set with HepG2, 31 µM; with MDA-MB-231 it was 20 µM. Moreover, the Activity result with HaCaT is “Non-toxic”.
In the case of `CSc1ccc(COCC#CC(O)c2cccc([N+](=O)[O-])c2)cc1` (stereo not given), the IC50 in [1] amounted to 62 µM. Besides, the values for the GI50 in the data set on COLO 205, with HepG2 and in the data set on MDA-MB-231 were 71 µM, 54 µM and 62 µM, respectively.
In the case of `CCCC(O)C#CCOCc1ccccc1` (stereo not given), it took 760 µM to reach half-maximal inhibition in data set [12] (IC50).
Turning to `CSc1ccc(COCC#CC(O)c2ccc(C(C)C)cc2)cc1` (stereo not given), the IC50 in [1] was 8 µM. The inhibition entry (in data set [9]; in data set [10]; in the data set on Mus musculus [2]; in the data set on Mus musculus [3]; with Mus musculus [4]; in the data set on Mus musculus [5]) was “Active” each time. The inhibition entry in the data set on Mus musculus [6] and in the data set with Mus musculus [8] was “Active” throughout. The fold change (FC) in data set [11] is 1. The GI50 in the data set on COLO 205 turned out to be 12 µM; in the data set with HepG2, 22 µM; in the data set on MDA-MB-231, 15 µM. Also, in the data set on HaCaT, the Activity result is listed as “Non-toxic”. In addition, in the data set with Mus musculus [7], the result was Active.
Turning to `COc1ccc(C(O)C#CCOCc2ccc(SC)cc2)c(OC)c1OC` (stereo not given), the IC50 in data set [1] amounted to 72 µM.
With `CSc1ccc(COCC#CC(O)c2ccc(C#N)cc2)cc1` (stereo not given), in data set [1], the IC50 was found to be 41 µM. Further, the GI50 with COLO 205 was 71 µM; in the data set with HepG2 it was 54 µM; in the data set with MDA-MB-231, 62 µM.
